Test results as given in ChEMBL document CHEMBL1687755, “PER-6, an extended-spectrum beta-lactamase from Aeromonas allosaccharophila” (Antimicrob Agents Chemother, 2010).
≈ marks a conversion by molar mass, not a printed value.

Assays:
[1] = tested on: Aeromonas allosaccharophila; assay: Antimicrobial activity against Aeromonas allosaccharophila AL-1 expressing beta-lactamase PER6 by agar dilution method; assay type: functional
How it was run: (§1)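 The test organism was environmental isolate AL-1, recovered from Seine River water on MacConkey agar containing ceftazidime (2 μg/ml). It was identified by API 32GN and 16S rRNA gene sequencing. MICs were determined by agar dilution on Mueller-Hinton agar and interpreted by CLSI guidelines.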

Escherichia coli [2] = assay: Antimicrobial activity against Escherichia coli DH10B by agar dilution method; assay type: functional; details: K-12 DH10B
How it was run: (§2)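 MICs measured by agar dilution on Mueller-Hinton agar plates, the method used for imipenem and imipenem combined with clavulanate; other MICs were obtained by Etest. Results were interpreted according to CLSI guidelines. Test strains were E. coli DH10B recombinants carrying cloned PER-1, PER-2 or PER-6 β-lactamase genes.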

Escherichia coli [3] = assay: Antimicrobial activity against Escherichia coli DH10B harboring recombinant Aeromonas allosaccharophila AL-1 beta-lactamase PER6 by agar dilution method; assay type: functional; details: K-12 DH10B
Escherichia coli [4] = assay: Antimicrobial activity against Escherichia coli DH10B harboring recombinant Aeromonas allosaccharophila AL-1 beta-lactamase PER1 by agar dilution method; assay type: functional; details: K-12 DH10B
[5] = tested on: Aeromonas allosaccharophila; assay: Ratio of Kcat to Km for Aeromonas allosaccharophila AL-1 beta-lactamase PER2
Escherichia coli [6] = assay: Antimicrobial activity against Escherichia coli DH10B harboring recombinant Aeromonas allosaccharophila AL-1 beta-lactamase PER2 by agar dilution method; assay type: functional; details: K-12 DH10B
Escherichia coli [7] = assay: Antimicrobial activity against Escherichia coli DH10B by agar dilution method in presence of 4 ug/ml of clavulanic acid; assay type: functional; details: K-12 DH10B; how it was run: as §2
Escherichia coli [8] = assay: Antimicrobial activity against Escherichia coli DH10B harboring recombinant Aeromonas allosaccharophila AL-1 beta-lactamase PER2 by agar dilution method in presence of 4 ug/ml of clavulanic acid; assay type: functional; details: K-12 DH10B
Escherichia coli [9] = assay: Antimicrobial activity against Escherichia coli DH10B harboring recombinant Aeromonas allosaccharophila AL-1 beta-lactamase PER6 by agar dilution method in presence of 4 ug/ml of clavulanic acid; assay type: functional; details: K-12 DH10B
Escherichia coli [10] = assay: Antimicrobial activity against Escherichia coli DH10B harboring recombinant Aeromonas allosaccharophila AL-1 beta-lactamase PER1 by agar dilution method in presence of 4 ug/ml of clavulanic acid; assay type: functional; details: K-12 DH10B
[11] = tested on: Aeromonas allosaccharophila; assay: Antimicrobial activity against Aeromonas allosaccharophila AL-1 expressing beta-lactamase PER6 by agar dilution method in presence of 4 ug/ml of clavulanic acid; assay type: functional; how it was run: as §1

Structure (SMILES) | MIC [1] | MIC (Escherichia coli [2]) | MIC (Escherichia coli [3]) | MIC (Escherichia coli [4]) | kcat/Km [5] | MIC (Escherichia coli [6]) | MIC (Escherichia coli [7]) | MIC (Escherichia coli [8]) | MIC (Escherichia coli [9]) | MIC (Escherichia coli [10]) | MIC [11]
C[C@@H](O)[C@H]1C(=O)N2C(C(=O)O)=C(S[C@@H]3CN[C@H](C(=O)Nc4cccc(C(=O)O)c4)C3)[C@H](C)[C@H]12 | 0.5 µg/mL (≈ 1.05 µM) | < 0.03 µg/mL | – | – | – | – | – | – | – | – | –
CO/N=C(\C(=O)N[C@@H]1C(=O)N2C(C(=O)[O-])=C(C[N+]3(C)CCCC3)CS[C@H]12)c1csc(N)n1 | 0.5 µg/mL (≈ 1.04 µM) | – | 32 µg/mL | 16 µg/mL | 20000 M⁻¹ s⁻¹ | 32 µg/mL | – | – | – | – | –
CC1(C)S[C@@H]2[C@H](NC(=O)Cc3ccccc3)C(=O)N2[C@H]1C(=O)O | – | – | – | – | 120000 M⁻¹ s⁻¹ | – | – | – | – | – | –
CC1(C)S[C@@H]2[C@H](NC(=O)[C@H](N)c3ccccc3)C(=O)N2[C@H]1C(=O)O | – | – | – | – | 330000 M⁻¹ s⁻¹ | – | – | – | – | – | –
CC1(C)S[C@@H]2[C@H](NC(=O)[C@H](N)c3ccc(O)cc3)C(=O)N2[C@H]1C(=O)O [AMOXICILLIN] | > 256 µg/mL | 4 µg/mL (≈ 10.9 µM) | > 256 µg/mL | > 256 µg/mL | – | > 256 µg/mL | 4 µg/mL | 6 µg/mL | 4 µg/mL | 4 µg/mL | 12 µg/mL
C[C@H]1[C@H](NC(=O)/C(=N\OC(C)(C)C(=O)O)c2csc(N)n2)C(=O)N1S(=O)(=O)O [AZTREONAM] | 1 µg/mL (≈ 2.3 µM) | – | > 256 µg/mL | > 256 µg/mL | 120000 M⁻¹ s⁻¹ | > 256 µg/mL | – | – | – | – | –
CO/N=C(\C(=O)N[C@@H]1C(=O)N2C(C(=O)O)=C(COC(C)=O)CS[C@H]12)c1csc(N)n1 [CEFOTAXIME] | 2 µg/mL (≈ 4.39 µM) | 0.12 µg/mL (≈ 0.263 µM) | 64 µg/mL | 48 µg/mL | 760000 M⁻¹ s⁻¹ | 64 µg/mL | – | – | – | – | –
CO[C@@]1(NC(=O)Cc2cccs2)C(=O)N2C(C(=O)O)=C(COC(N)=O)CS[C@@H]21 [CEFOXITIN] | 0.5 µg/mL (≈ 1.17 µM) | 1 µg/mL (≈ 2.34 µM) | 2 µg/mL | 2 µg/mL | < 10000 M⁻¹ s⁻¹ | 2 µg/mL | – | – | – | – | –
